These results are taken from ChEMBL document CHEMBL1126566, “Studies on analogues of classical antifolates bearing the naphthoyl group in place of benzoyl in the side chain” (J Med Chem, 1993).

Data set [1] deals with HL-60. Briefly: Tested for the ability to inhibit growth in vitro against HL60. The class given is functional, cell-based. The settings on record: Homo sapiens.
Data set [2] has as its system Mus musculus. Nature of the data set: Antitumor activity against E0771 mammary adenocarcinoma in mice at 24 mg/kg(5 days) was determined and […] at day 10 was reported. Format: functional.
A short description of data set [3]: Activity relative to saturating aminopterine at 100 uM against CCRF-CEM Folyl-polyglutamate synthetase. The class given is ADME. The settings on record: human. Summed up: (§1)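 FPGS from CCRF-CEM cells: freeze-thawed lysates fractionated by (NH₄)₂SO₄ (0–40% saturation pellet) and gel sieving, stored at –90 °C in 20% glycerol, free of detectable γ-glutamyl hydrolase. Product was separated on DEAE-cellulose minicolumns. Run in duplicate or triplicate, and each experiment was repeated at least once.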

Data set [4] concerns Mus musculus. Briefly: Antitumor activity against E0771 mammary adenocarcinoma in mice at 24 mg/kg(5 days) was determined and tumor volume at day 10 was reported. Format: functional. The method, boiled down: (§2)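 Mice bearing implanted E0771 mammary adenocarcinoma, five per test group. Dosing was daily for 5 days, starting on day 3 after implantation. Tumor volume (mm³) was calculated as 4/3πr³ and is also expressed as treated/control (%).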

Data set [5] has as its system CCRF-CEM. Briefly: Percent inhibition of Folyl-polyglutamate synthase from CCRF-CEM cells. The class given is cell-based. Also noted: concentration or dose not given beside the values. The note with it: Homo sapiens, dose or concentration not given here. Summed up:
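FPGS was partially purified from CCRF-CEM cells by (NH₄)₂SO₄ fractionation and gel sieving, with no detectable γ-glutamyl hydrolase. Product was separated on DEAE-cellulose. Percent inhibition is reported.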

In data set [6] the test system is Mus musculus. Nature of the data set: Antitumor activity against E0771 mammary adenocarcinoma in mice at 12 mg/kg(5 days) was determined and tumor volume at day 10 was reported. The class given is functional. Summed up:
as §2

Data set [7] has as its system Mus musculus. Briefly: Antitumor activity against E0771 mammary adenocarcinoma in mice at 24 mg/kg(5 days) was determined and […] at day 14 was reported. Format: functional.
Data set [8] relates to Mus musculus. Briefly: Antitumor activity against E0771 mammary adenocarcinoma in mice at 12 mg/kg (5 days) was determined and […] at day 14 was reported. The class given is functional.
Data set [9] has as its system Mus musculus. Nature of the data set: Antitumor activity against E0771 mammary adenocarcinoma in mice at 24 mg/kg(5 days) was determined and […] at day 7 was reported. Format: functional. Summed up: (§3)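 E0771 mammary adenocarcinoma implanted in mice, five mice per group. Treatment was given daily for 5 days, starting day 3 after implantation. Tumor volume was calculated as 4/3πr³ and averaged on days 7, 10 and 14. T/C (%) is the treated/control tumor volume. Toxic deaths were recorded.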

Data set [10] concerns CCRF S-180. Nature of the data set: Tested for the ability to inhibit growth in vitro against S180. Format: functional, cell-based. The note with it: Mus musculus.
The target of data set [11] is T1, Dihydrofolate reductase (Mus musculus, UniProt P00375).
T1 sequence (P00375 whole entry): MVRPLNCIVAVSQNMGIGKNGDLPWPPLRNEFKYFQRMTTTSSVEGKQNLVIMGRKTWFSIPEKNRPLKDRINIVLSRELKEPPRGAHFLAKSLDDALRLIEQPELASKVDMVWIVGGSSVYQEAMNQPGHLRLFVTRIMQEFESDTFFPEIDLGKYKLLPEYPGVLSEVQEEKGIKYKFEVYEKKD
Briefly: Inhibitory activity of Dihydrofolate reductase in L1210 cells. The class given is cell-based.

For data set [12], the system named is Mus musculus. Briefly: Antitumor activity against E0771 mammary adenocarcinoma in mice at 24 mg/kg(5 days) was determined and tumor volume at day 14 was reported. The class given is functional. The method, boiled down: as §2
Data set [13] relates to Mus musculus. Briefly: Antitumor activity against E0771 mammary adenocarcinoma in mice at 24 mg/kg(5 days) was determined and tumor volume at day 7 was reported. Format: functional. Summed up:
as §2

Data set [14] concerns Mus musculus. Nature of the data set: Antitumor activity against E0771 mammary adenocarcinoma in mice at 12 mg/kg(5 days) was determined and […] at day 7 was reported. The class given is functional.
The subject of data set [15] is Mus musculus. Briefly: Antitumor activity against E0771 mammary adenocarcinoma in mice at 12 mg/kg (5 days) was determined and […] at day 10 was reported. Format: functional. The method, boiled down: as §3
In data set [16] the test system is L1210. Briefly: Tested for the ability to inhibit growth in vitro against L1210. Format: functional, cell-based. The settings on record: Mus musculus.
For data set [17], the system named is Mus musculus. Nature of the data set: Antitumor activity against E0771 mammary adenocarcinoma in mice at 12 mg/kg(5 days) was determined and tumor volume at day 7 was reported. The class given is functional. Summed up:
as §2

In data set [18] the test system is Mus musculus. Nature of the data set: Antitumor activity against E0771 mammary adenocarcinoma in mice at 12 mg/kg(5 days) was determined and tumor volume at day 14 was reported. Format: functional. Summed up:
as §2

Data set [19] has as its system L1210. Briefly: Tested for transport into L1210 cells measured as cell influx. Format: functional, cell-based, Mus musculus.
Data set [20] has as its system Mus musculus. Briefly: Antitumor activity against E0771 mammary adenocarcinoma in mice at 6 mg/kg(5 days) was determined and tumor volume at day 10 was reported. Format: functional. Summed up:
as §2

The test system of data set [21] is Folyl-polyglutamate synthase. Nature of the data set: Michaelis-Menten constant was determined against CCRF-CEM Folyl-polyglutamate synthase. The class given is ADME. The settings on record: human, folylpolyglutamate synthase from CCRF-CEM cells. The method, boiled down: as §1
The subject of data set [22] is Mus musculus. Nature of the data set: Antitumor activity against E0771 mammary adenocarcinoma in mice at 3 mg/kg(5 days) was determined and […] at day 7 was reported. Format: functional. Summed up: as §3
For data set [23], the system named is Mus musculus. Briefly: Antitumor activity against E0771 mammary adenocarcinoma in mice at 30 mg/kg(5 days) was determined and tumor volume at day 14 was reported. Format: functional.
The subject of data set [24] is Mus musculus. Nature of the data set: Antitumor activity against E0771 mammary adenocarcinoma in mice at 3 mg/kg(5 days) was determined and […] at day 10 was reported. The class given is functional. Summed up: as §3
Data set [25] deals with Mus musculus. Briefly: Antitumor activity against E0771 mammary adenocarcinoma in mice at 6 mg/kg(5 days) was determined and […] at day 10 was reported. Format: functional. The method, boiled down: as §3
Data set [26] has as its system Mus musculus. Briefly: Antitumor activity against E0771 mammary adenocarcinoma in mice at 6 mg/kg(5 days) was determined and […] at day 7 was reported. The class given is functional. Summed up:
as §3

For data set [27], the system named is Mus musculus. Nature of the data set: Antitumor activity against E0771 mammary adenocarcinoma in mice at 3 mg/kg(5 days) was determined and tumor volume at day 10 was reported. The class given is functional. Summed up:
as §2

The target in data set [28] is T2, Folylpolyglutamate synthase, mitochondrial (Mus musculus) (UniProt P48760).
T2 sequence (whole entry): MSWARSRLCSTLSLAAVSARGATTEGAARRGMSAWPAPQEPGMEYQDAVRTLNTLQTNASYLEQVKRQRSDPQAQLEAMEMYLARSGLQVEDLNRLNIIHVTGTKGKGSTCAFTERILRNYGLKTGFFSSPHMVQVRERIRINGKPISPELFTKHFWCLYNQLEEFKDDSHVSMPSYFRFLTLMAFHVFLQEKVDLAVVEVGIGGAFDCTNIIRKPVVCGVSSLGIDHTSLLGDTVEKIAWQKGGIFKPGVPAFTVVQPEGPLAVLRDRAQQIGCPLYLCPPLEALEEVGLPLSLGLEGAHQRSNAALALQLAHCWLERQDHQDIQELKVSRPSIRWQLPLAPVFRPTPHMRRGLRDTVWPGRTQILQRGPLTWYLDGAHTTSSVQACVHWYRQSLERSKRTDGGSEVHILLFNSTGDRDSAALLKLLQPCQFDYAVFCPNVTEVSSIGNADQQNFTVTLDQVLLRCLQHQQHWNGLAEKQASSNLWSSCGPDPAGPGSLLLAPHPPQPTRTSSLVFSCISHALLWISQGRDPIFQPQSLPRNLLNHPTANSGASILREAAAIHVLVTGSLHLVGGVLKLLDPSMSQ
Briefly: Specific activity of L1210 Folyl-polyglutamate synthase. Summed up:
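FPGS from L1210 cells was assayed by [³H]glutamate ligation, like the human enzyme assay. Each folate substrate was at 100 μM, and only specific activity was measured.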

In data set [29] the test system is Mus musculus. Briefly: Antitumor activity against E0771 mammary adenocarcinoma in mice at 30 mg/kg(5 days) was determined and […] at day 14 was reported. The class given is functional.
In data set [30] the test system is Mus musculus. Briefly: Antitumor activity against E0771 mammary adenocarcinoma in mice at 100 mg/kg(5 days) was determined and […] at day 14 was reported. The class given is functional.
The test system of data set [31] is Mus musculus. Briefly: Antitumor activity against E0771 mammary adenocarcinoma in mice at 100 mg/kg(5 days) was determined and tumor volume at day 14 was reported. Format: functional. Summed up: as §2
The subject of data set [32] is Mus musculus. Nature of the data set: Antitumor activity against E0771 mammary adenocarcinoma in mice at 3 mg/kg(5 days) was determined and tumor volume at day 7 was reported. Format: functional. The method, boiled down:
as §2

For data set [33], the system named is CCRF S-180. Briefly: Tested for the ability to inhibit growth in vitro against S180 cells. The class given is functional, cell-based. The settings on record: Mus musculus.
Data set [34] relates to Mus musculus. Briefly: Antitumor activity against E0771 mammary adenocarcinoma in mice at 6 mg/kg(5 days) was determined and tumor volume at day 7 was reported. The class given is functional. Summed up: as §2

`Cc1c(CN(C)c2ccc(C(=O)NC(CCC(=O)O)C(=O)O)c3ccccc23)cnc2nc(N)nc(N)c12` (configuration not stated): the IC50 (commonly the concentration at which inhibition is half-maximal) in data set [1] amounted to 0.56 nM; in [10], 2.6 nM; in data set [16] it was 2.4 nM. Moreover, the T/C – broadly, the result in the treated group divided by that in the control group, in per cent – in data set [2] turned out to be 19%; in [7] it was 28%; in [8], 60%; in data set [9] it was 39%; in [14], 49%; in data set [15], 53%. In addition, the “Relative Vmax” value in data set [3] came to 0.04. Also, the Tumor volume in data set [4] is on record as 119 mm**3; in data set [6], 333 mm**3; in data set [12], 493 mm**3; in [13] it was 87 mm**3; in data set [17], 108 mm**3; in data set [18] it was 1048 mm**3. Moreover, in [5], the inhibition (in general, the share of the control response that was lost under treatment) stood at 10%. Besides, the Ki (as a rule, the dissociation constant of the complex between target and ligand, obtained from inhibition or displacement) in data set [11] stood at 0.00484 nM; in [19] it was 660 nM.

As for `CN(Cc1cnc2nc(N)nc(N)c2n1)c1ccc(C(=O)N[C@@H](CCC(=O)O)C(=O)O)cc1` [METHOTREXATE], the IC50 in data set [1] was determined as 8.1 nM; in data set [16], 9 nM; in data set [33], 10 nM. The Tumor volume is reported as 187 mm**3 in data set [20]; 540 mm**3 in data set [23]; 624 mm**3 in data set [27]; 1437 mm**3 in [31]; 180 mm**3 in data set [32]; 108 mm**3 in [34]. In addition, the Km (commonly the concentration of substrate that gives half-maximal velocity) in data set [21] amounted to 42 µM. The T/C is reported as 81% in [22]; 100% in [24]; 30% in data set [25]; 49% in data set [26]; 31% in data set [29]; 83% in [30]. Further, the Specific activity (pM hr-1 (mg of protein)-1) in [28] came out at 0.38. In data set [19], the Ki was 3930 nM.
